Data set [1] concerns Mus musculus. Put plainly: Cataleptogenic action in mice on peroral administration. The class given is functional. As to conditions: po. In short, it runs like this: (§1)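 Six mice per group were dosed orally 1 h before testing. Forepaws were placed on a horizontal steel bar to force an abnormal posture. Holding the posture over 30 s counted as catalepsy. ED50 was the dose giving catalepsy in 50% of animals, with 95% confidence limits.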

Data set [2] concerns Mus musculus. The data set can be described thus: Anti-morphine activity against morphine-induced Straub''s tail reaction in mice expressed as % inhibition at 25 mg/kg peroral administration. Format: functional. To be noted: route oral. In short, it runs like this: (§2)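 Six mice per group received test compounds orally 1 h before morphine (20 mg/kg ip). Straub's tail reaction was scored as the index of morphine's CNS stimulant action.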

Data set [3] has as its system Rattus norvegicus. Put plainly: Evaluated for neuroleptic-like property using anti-methamphetamine test in rats on peroral administration. The class given is functional. To be noted: po. In short, it runs like this: (§3)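 Groups of six rats were dosed orally, then given methamphetamine 5 mg/kg ip 1 h later. Stereotypy was scored 0–4: sleep/eyes closed 0, motionless/eyes open 1, moving around cage 2, sniffing 3, continuous licking or gnawing 4. ED50 was the dose halving mean score versus controls, with 95% confidence limits.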

A short description of data set [4]: Ratio of muscle relaxant action to antifighting effect. Format: functional. In short, it runs like this:
(§4)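 Muscle relaxation was measured by traction test in mice (eight per group), 1 h after oral dosing. Forepaws were placed on a horizontal wire bar 30 cm high. Failure to bring the hind feet onto the wire within 5 s counted as relaxation. This action was set in ratio with the antifighting effect.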

Data set [5] in a line: Toxicity on peroral administration to mice. To be noted: mouse, in vivo, po. Format: organism-based. The procedure, abridged: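 Oral dosing to mice, eight per group; LD50 calculated by Litchfield-Wilcoxon method.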
Data set [6] deals with Mus musculus. The data set can be described thus: Anti-fighting potency against foot shock induced fighting behavior in mice expressed as % inhibition at 25 mg/kg peroral administration. To be noted: route oral. The class given is functional.
For data set [7], the system named is Mus musculus. Put plainly: Evaluated for hypothermic activity in mice at 30 mg/kgo n peroral administration. Format: functional. To be noted: dose 30 mg/kg; route oral. The procedure, abridged:
(§5)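 Six mice per group were dosed orally 1 h before testing. Rectal temperature was read with an electronic thermometer. Results are given as degrees of hypothermia (Δt °C) versus an untreated group.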

The test system of data set [8] is Rattus norvegicus. Put plainly: Evaluated for neuroleptic-like property using open-field test in rats(increase in ambulation at 3 to 20 mg/kg on peroral administration; value may range from 7.3 to 13.9. As to conditions: dose mg/kg 3-20, route oral. The class given is functional.
Data set [9] relates to Mus musculus. Put plainly: Antifighting potency against the foot shock induced fighting behavior in mice on peroral administration. Format: functional. To be noted: po.
The test system of data set [10] is Mus musculus. The data set can be described thus: Anti-morphine activity against the morphine-induced Straub's tail reaction in mice on peroral administration. The class given is functional. As to conditions: po. In short, it runs like this:
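Mice, six per group, dosed orally with test compound 1 h before morphine (20 mg/kg ip); Straub's tail reaction scored as index of morphine CNS stimulation.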

The subject of data set [11] is Mus musculus. Put plainly: Evaluated for hypothermic activity in mice at 30 mg/kg on peroral administration. The class given is functional. As to conditions: route oral. The procedure, abridged:
as §5

The test system of data set [12] is Mus musculus. The data set can be described thus: Anti-morphine activity against the morphine-induced Straub''s tail reaction in mice expressed as % inhibition at 25 mg/kg peroral administration. Format: functional. To be noted: route oral. In short, it runs like this:
as §2

For data set [13], the system named is Rattus norvegicus. The data set can be described thus: Evaluated for neuroleptic-like property using open-field test in rats(increase in ambulation at 3 to 20 mg/kg) on peroral administration; value may range from 8.4 to 17.0. The class given is functional. To be noted: dose mg/kg 3-20, route oral.
A short description of data set [14]: Ratio of the muscle relaxant action to antifighting effect. Format: functional. The procedure, abridged:
as §4

The test system of data set [15] is Mus musculus. Put plainly: Evaluated for muscle-relaxant action in mice on peroral administration. The class given is functional. As to conditions: po. The procedure, abridged: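 Traction test: mice, eight per group, dosed orally; 1 h later forepaws placed on horizontal wire bar 30 cm high; failure to bring hind feet onto wire within 5 s counted as muscle relaxation.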

Data set [16] concerns Rattus norvegicus. The data set can be described thus: Evaluated for neuroleptic-like property using anti-methamphetamine test in rats on peroral administration; value may range from 20 to 79. To be noted: po. The class given is functional. In short, it runs like this:
as §3

For data set [17], the system named is Rattus norvegicus. Put plainly: Evaluated for neuroleptic-like property using open-field test in rats(increase in ambulation at 3 to 20mg/kg on peroral administration; value may range from 8.1 to 13.2. The class given is functional. To be noted: po.
Data set [18] has as its system Mus musculus. The data set can be described thus: Cataleptogenic action in mice on peroral administration; value ranges from 26-93. The class given is functional. To be noted: po. In short, it runs like this: as §1
Data set [19] has as its system Rattus norvegicus. Put plainly: Evaluated for neuroleptic-like property using open-field test in rats(increase in ambulation at 3 to 20 mg/kg on peroral administration; value may range from 11.9 to 23.1. Format: functional. As to conditions: dose mg/kg 3-20, route oral.
In data set [20] the test system is Mus musculus. The data set can be described thus: Cataleptogenic action in mice on peroral administration; value may range from 30 to 71. Format: functional. As to conditions: po. The procedure, abridged: as §1
In data set [21] the test system is Rattus norvegicus. Put plainly: Evaluated for neuroleptic-like property using open-field test in rats(increase in ambulation at 3 to 20 mg/kg on peroral administration. Format: functional. To be noted: dose mg/kg 3-20, route oral.

The results in this text go back to ChEMBL document CHEMBL1122329, “Synthesis and antianxiety activity of (omega-piperazinylalkoxy)indan derivatives” (J Med Chem, 1983).

Usually ED50 stands for the midpoint of the dose-response relation. The low end stands for greater potency, the high end for weaker potency. As a reminder, the inhibition in vivo is the change of the read-out against control, counted positive when it falls. High values mean strong suppression, low ones little suppression. For orientation: LD50 means the dose at which mortality reaches 50%. For `Cl.Cl.Fc1cc2c(cc1OCCCN1CCN(c3ccccc3)CC1)CCC2`, the median effective dose (ED50) is greater than 100 mg/kg in the data set on Mus musculus [1], greater than 100 mg/kg in the data set with Rattus norvegicus [3] and 9.3 mg/kg in the data set with Rattus norvegicus [8]. The inhibition in vivo at 25 mg/kg in the data set on Mus musculus [2] was 89%; in the data set on Mus musculus [6], 100%. In addition, the Ratio in data set [4] is 5. Also, the LD50 in data set [5] is greater than 2000 mg/kg. Further, in the data set with Mus musculus [7], the Delta t is -2.9 °C.
Turning to `COc1cc2c(cc1OCCCN1CCN(c3cccc(Cl)c3)CC1)CCC2.Cl.Cl.Cl`, the median effective dose (ED50) was found to be 15.9 mg/kg in the data set on Mus musculus [9] and 11.3 mg/kg in the data set with Mus musculus [10]. The inhibition in vivo at 25 mg/kg in the data set with Mus musculus [2] amounted to 98%; in the data set on Mus musculus [6], 67%.
`Cl.Cl.c1ccc(N2CCN(CCCOc3ccc4c(c3)CCC4)CC2)cc1`: in the data set with Mus musculus [11], the Delta t was -2.3 °C. The ED50 was greater than 100 mg/kg with Mus musculus [1], 11.7 mg/kg in the data set with Rattus norvegicus [13] and greater than 100 mg/kg with Rattus norvegicus [3]. The inhibition in vivo at 25 mg/kg with Mus musculus [12] is 89%; with Mus musculus [6] it was 85%. Besides, the Ratio in data set [14] was found to be 2.18. Besides, the LD50 in data set [5] was greater than 1500 mg/kg.
For `Cl.Cl.O=[N+]([O-])c1ccccc1N1CCN(CCCCOc2ccc3c(c2)CCC3)CC1`, the results for the ED50 in the data set on Mus musculus [9] and in the data set with Mus musculus [10] were 25.8 mg/kg and 23 mg/kg, respectively. Moreover, the inhibition in vivo at 25 mg/kg turned out to be 54% with Mus musculus [2] and 42% with Mus musculus [6].
Turning to `CNC1=Nc2ccc(Cl)cc2C(c2ccccc2)=[N+]([O-])C1` [CHLORDIAZEPOXIDE], in the data set with Mus musculus [11], the Delta t was 0.2. For the same compound, the ED50 in the data set on Mus musculus [1] was greater than 30 mg/kg; in the data set with Rattus norvegicus [3], greater than 30 mg/kg; in the data set on Mus musculus [15] it was 8 mg/kg. This compound also had an LD50 in data set [5] of 700 mg/kg.
Turning to `Cl.Cl.Cl.Fc1ccc(N2CCN(CCCOc3cc4c(cc3Cl)CCC4)CC2)cc1`, the values for the ED50 in the data set with Mus musculus [9] and with Mus musculus [10] were 14.3 mg/kg and 11.5 mg/kg, respectively. For the same compound, the inhibition in vivo at 25 mg/kg in the data set on Mus musculus [2] turned out to be 100%; in the data set with Mus musculus [6], 83%.
As to `Cl.Cl.Cl.Clc1ccccc1N1CCN(CCCCOc2ccc3c(c2)CCC3)CC1`, the ED50 in the data set with Mus musculus [9] is 14.5 mg/kg; with Mus musculus [10] it was 30 mg/kg. Moreover, the inhibition in vivo at 25 mg/kg turned out to be 42% in the data set on Mus musculus [2] and 85% in the data set on Mus musculus [6].
In the case of `Cl.Cl.Fc1ccc(N2CCN(CCCOc3ccc4c(c3)CCC4)CC2)cc1`, the Delta t in the data set with Mus musculus [11] is -5 °C. The ED50 was 43 mg/kg with Rattus norvegicus [16], 10.3 mg/kg in the data set on Rattus norvegicus [17] and 50 mg/kg in the data set on Mus musculus [18]. Also, the inhibition in vivo at 25 mg/kg was found to be 100% in the data set with Mus musculus [12] and 88% in the data set with Mus musculus [6]. Also, the Ratio in data set [4] amounted to 3.73. The median lethal dose (LD50) in data set [5] is greater than 2000 mg/kg.
On to `Cl.Cl.Fc1ccc(N2CCN(CCCCOc3cc4c(cc3F)CCC4)CC2)cc1`, for which the results for the 50% effective dose (ED50) with Mus musculus [9] and in the data set on Mus musculus [10] were 14.4 mg/kg and 10.2 mg/kg, respectively. Moreover, the inhibition in vivo at 25 mg/kg with Mus musculus [2] stood at 90%; in the data set with Mus musculus [6] it was 83%.
Take `CN1C(=O)CN=C(c2ccccc2)c2cc(Cl)ccc21` [DIAZEPAM]: the Delta t in the data set on Mus musculus [11] is reported as -0.1. The 50% effective dose (ED50) with Mus musculus [1] is greater than 30 mg/kg; with Mus musculus [9] it was 1.6 mg/kg; with Rattus norvegicus [3], greater than 30 mg/kg; with Mus musculus [10], 1.2 mg/kg; in the data set with Mus musculus [15] it was 4.8 mg/kg.
In the case of `Cl.Cl.Cl.Clc1cc2c(cc1OCCCN1CCN(c3ccccc3)CC1)CCC2`, the 50% effective dose (ED50) is 21 mg/kg with Mus musculus [9] and 22 mg/kg in the data set on Mus musculus [10]. Further, the results for the inhibition in vivo at 25 mg/kg in the data set on Mus musculus [2] and in the data set on Mus musculus [6] were 82% and 58%, respectively.
For `Cc1cc2c(cc1OCCCN1CCN(c3ccccc3)CC1)CCC2.Cl.Cl`, the ED50 is 16.6 mg/kg in the data set with Rattus norvegicus [19], greater than 100 mg/kg with Rattus norvegicus [3], 16 mg/kg in the data set on Mus musculus [10] and 56 mg/kg in the data set with Mus musculus [20]. In addition, the inhibition in vivo at 25 mg/kg in the data set on Mus musculus [2] was 94%; with Mus musculus [6], 83%. For the same compound, in [4], the Ratio stood at 5.41. In data set [5], this compound yielded an LD50 greater than 2000 mg/kg. The compound further registered a Delta t with Mus musculus [7] of -2.5 °C.
As for `CN(C)CCCN1c2ccccc2Sc2ccc(Cl)cc21` [CHLORPROMAZINE], the Delta t in the data set on Mus musculus [11] is reported as -1.5. In addition, the figures for the ED50 in the data set on Mus musculus [1], in the data set with Rattus norvegicus [3] and in the data set on Rattus norvegicus [21] were 17 mg/kg, 15 mg/kg and 10.1 mg/kg, respectively.
